Measurements from ChEMBL document CHEMBL2163211, “Antiviral chromones from the stem of Cassia siamea” (J Nat Prod, 2012).
Converted amounts (≈) assume the structure as drawn.

Assays:
[1] = system: Human immunodeficiency virus 1; test: Antiviral activity against HIV1 infected in human C8166 cells assessed as inhibition of virus-induced cytopathic effect; assay type: functional, organism-based; conditions: Human immunodeficiency virus 1, C8166
Procedure, shortened: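 HIV-1 cytopathic-effect inhibition assay in C8166 cells gives EC50; cytotoxicity to C8166 cells measured in parallel by MTT to give CC50. Azidothymidine served as positive control.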

[2] = Cytotoxicity against human C8166 cells by MTT assay; assay type: cell-based
Procedure, shortened: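 C8166 cells assessed by MTT, with cytotoxicity expressed as CC50; azidothymidine served as the positive control.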

[3] = system: Tobacco mosaic virus; test: Antiviral activity against Tobacco mosaic virus infected in right side leaf of Nicotiana glutinosa at 20 uM after 3 to 4 days by half-leaf method; assay type: functional
Procedure, shortened: (§1)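 Half-leaf assay on N. glutinosa (local lesion host, 5–6-leaf stage, insect-free greenhouse). Purified TMV diluted to 32 μg/mL in 0.01 M PBS, mixed with compound (DMSO stock diluted with water) for 30 min, then rubbed on the left half-leaf; the right half received virus plus equal DMSO as control. Local lesions counted 3 or 4 days later, three repetitions; inhibition = (C−T)/C×100; ningnanmycin positive control.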

[4] = Therapeutic index, ratio of CC50 for human C8166 cells to EC50 for HIV1; assay type: cell-based; conditions: read-out: Ratio CC50/EC50
Procedure, shortened: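 Ratio of CC50 (MTT cytotoxicity in C8166 cells) to EC50, where EC50 comes from an assay of inhibition of HIV-1 cytopathic effects; azidothymidine served as the positive control.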

[5] = system: Tobacco mosaic virus; test: Antiviral activity against Tobacco mosaic virus infected in right side leaf of Nicotiana glutinosa at 5 uM after 3 to 4 days by half-leaf method; assay type: functional; procedure, shortened: as §1
[6] = system: Tobacco mosaic virus; test: Antiviral activity against Tobacco mosaic virus infected in right side leaf of Nicotiana glutinosa at 80 uM after 3 to 4 days by half-leaf method; assay type: functional; procedure, shortened: as §1
[7] = system: Tobacco mosaic virus; test: Antiviral activity against Tobacco mosaic virus infected in right side leaf of Nicotiana glutinosa after 3 to 4 days by half-leaf method; assay type: functional, organism-based; procedure, shortened: as §1
[8] = system: Tobacco mosaic virus; test: Antiviral activity against Tobacco mosaic virus infected in right side leaf of Nicotiana glutinosa at 160 uM after 3 to 4 days by half-leaf method; assay type: functional; procedure, shortened: as §1
[9] = system: Tobacco mosaic virus; test: Antiviral activity against Tobacco mosaic virus infected in right side leaf of Nicotiana glutinosa at 40 uM after 3 to 4 days by half-leaf method; assay type: functional; procedure, shortened: as §1
[10] = system: Tobacco mosaic virus; test: Antiviral activity against Tobacco mosaic virus infected in leaf of Nicotiana glutinosa assessed as protection against viral infection at 20 uM treated 6 hrs before infection; assay type: functional
Procedure, shortened: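 Protection test: N. glutinosa leaves pretreated with 20 μM compound solution or DMSO solution for 6 h, then inoculated with purified TMV. Local lesions counted on the host leaves and inhibition rate computed from lesion numbers versus the DMSO control.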

[11] = system: Tobacco mosaic virus; test: Antiviral activity against Tobacco mosaic virus infected in right side leaf of Nicotiana glutinosa at 10 uM after 3 to 4 days by half-leaf method; assay type: functional; procedure, shortened: as §1

Compound	EC50 [1]	CC50 [2]	inhibition at 20 µM [3]	selectivity ratio [4]	inhibition at 5 µM [5]	inhibition at 80 µM [6]	IC50 [7]	inhibition at 160 µM [8]	inhibition at 40 µM [9]	inhibition at 20 µM [10]	inhibition at 10 µM [11]
COc1cc2oc(C)cc(=O)c2c(O)c1CC=C(C)C	4.89 µg/mL (≈ 17.8 µM)	74.3 µg/mL (≈ 271 µM)	8.7%	15.2	–	–	–	–	–	–	–
CC(=O)Cc1cc(O)cc2oc(C(=O)CCO)cc(=O)c12 [SIAMCHROMONES A]	4.87 µg/mL (≈ 16.8 µM)	127 µg/mL (≈ 436 µM)	15.2%	26	6.21%	47.2%	86.4 µM	62.4%	30.3%	18.4%	11.4%
CNCC(=O)N[C@@H](CO)C(=O)N[C@H]1[C@H](O)[C@@H](O)[C@H](n2ccc(N)nc2=O)O[C@@H]1C(N)=O [NINGNANMYCIN]	–	–	30.2%	–	11.8%	61.3%	49.9 µM	82.7%	48.3%	27.4%	22.6%
COc1cc(CC(C)=O)c2c(=O)cc(CCCO)oc2c1 [SIAMCHROMONES C]	6.34 µg/mL (≈ 21.8 µM)	43.6 µg/mL (≈ 150 µM)	8.6%	6.87	–	–	–	–	–	–	–
C/C=C/c1cc(=O)c2c(CC(C)=O)cc(O)cc2o1 [SIAMCHROMONES E]	2.85 µg/mL (≈ 11 µM)	26.7 µg/mL (≈ 103 µM)	9.2%	9.37	–	–	–	–	–	–	–
Cc1cc(=O)c2c(CC(C)O[C@@H]3O[C@H](CO)[C@@H](O)[C@H](O)[C@H]3O)cc(O)cc2o1 (some centres undefined)	1.87 µg/mL (≈ 4.72 µM)	118 µg/mL (≈ 299 µM)	8.6%	63.3	–	–	–	–	–	–	–
COc1cc(CC(C)=O)c2c(=O)cc(C(=O)CCO)oc2c1 [SIAMCHROMONES B]	5.22 µg/mL (≈ 17.2 µM)	85.2 µg/mL (≈ 280 µM)	9.8%	16.3	–	–	–	–	–	–	–
Cc1cc(=O)c2c(O)c(C)c(O)c(C)c2o1	5.46 µg/mL (≈ 24.8 µM)	57.5 µg/mL (≈ 261 µM)	8.6%	10.5	–	–	–	–	–	–	–
COc1cc2c(c3oc(CCCO)cc(=O)c13)C=CC(C)(C)O2 [SIAMCHROMONES G]	8.46 µg/mL (≈ 26.7 µM)	> 200 µg/mL	5.7%	> 23.6	–	–	–	–	–	–	–
Cc1cc(=O)c2c(O)c(C)c(O[C@@H]3O[C@H](CO)[C@@H](O)[C@H](O)[C@H]3O)c(C)c2o1 [UNCINOSIDE A]	3.87 µg/mL (≈ 10.1 µM)	22.8 µg/mL (≈ 59.6 µM)	7.9%	5.89	–	–	–	–	–	–	–
Cc1cn([C@H]2C[C@H](N=[N+]=[N-])[C@@H](CO)O2)c(=O)[nH]c1=O [ZIDOVUDINE]	0.034 µg/mL (≈ 0.127 µM)	> 200 µg/mL	–	> 5880	–	–	–	–	–	–	–
COc1cc(CC(C)=O)c2c(=O)cc(CCCOC(C)=O)oc2c1 [SIAMCHROMONES D]	1.87 µg/mL (≈ 5.63 µM)	> 200 µg/mL	7.5%	> 107	–	–	–	–	–	–	–
COc1cc2c(c3oc(C)cc(=O)c13)C=CC(C)(C)O2	4.49 µg/mL (≈ 16.5 µM)	37.3 µg/mL (≈ 137 µM)	9.2%	8.3	–	–	–	–	–	–	–
CC1(C)C=Cc2c(cc(O)c3c(=O)cc(CCCO)oc23)O1 [SIAMCHROMONES F]	2.89 µg/mL (≈ 9.56 µM)	196 µg/mL (≈ 650 µM)	35.3%	68	13.5%	89.2%	31.2 µM	96.8%	61.4%	42.7%	26.7%
CC1=CC2(O)OC(C)=Cc3cc(O)cc(c32)O1 (centres undefined) [BARAKOL]	4.28 µg/mL (≈ 18.4 µM)	73.4 µg/mL (≈ 316 µM)	9%	17.1	–	–	–	–	–	–	–
CC(C)c1cc(=O)c2c(O)cc(O[C@@H]3O[C@H](CO)[C@@H](O)[C@H](O)[C@H]3O)cc2o1 [URACHROMONE A]	2.24 µg/mL (≈ 5.86 µM)	69.5 µg/mL (≈ 182 µM)	11.5%	31	4.76%	30.7%	156 µM	50.9%	22.4%	13.7%	8.11%
CC(=O)Cc1cc(O)cc2oc(C)cc(=O)c12	6.58 µg/mL (≈ 28.3 µM)	88.7 µg/mL (≈ 382 µM)	6.7%	13.5	–	–	–	–	–	–	–
CC1(C)Oc2cc3oc(CO)cc(=O)c3c(O)c2C[C@@H]1O[C@@H]1O[C@H](CO)[C@@H](O)[C@H](O)[C@H]1O	–	> 200 µg/mL	–	> 109	–	–	–	–	–	–	–
COc1cc2c(c3oc(C(=O)O)cc(=O)c13)C=CC(C)(C)O2 [PERFORATIC ACID]	11.5 µg/mL (≈ 38.2 µM)	26.5 µg/mL (≈ 87.7 µM)	13.6%	2.3	5.62%	36.8%	127 µM	54.7%	25.4%	10.2%	9.27%
CC(=O)[C@@H]1c2cc(O)cc(O)c2C(=O)C[C@]1(C)O	3.16 µg/mL (≈ 12.6 µM)	88.3 µg/mL (≈ 353 µM)	6.4%	28	–	–	–	–	–	–	–
